Measured values published in ChEMBL document CHEMBL3861994, “1,2,3-Triazole-based inhibitors of Porphyromonas gingivalis adherence to oral streptococci and biofilm formation” (Bioorg Med Chem, 2016).

Key:
[1] = (§1) Inhibition of Porphyromonas gingivalis ATCC 33277 MFA interaction with Streptococcus gordonii DL1(1) antigen 1/2 assessed as inhibition of 5(6)-carboxyfluorescein N-hydroxysuccinimide ester-labeled Porphyromonas gingivalis ATCC 33277 cell adhesion to hexidium iodide-labeled Streptococcus gordonii DL1(1) by measuring inhibition of biofilm formation preincubated with Porphyromonas gingivalis ATCC 33277 for 30 mins followed by addition to Streptococcus gordonii DL1(1) culture measured after 22 hrs by laser scanning confocal microscopy; type: cell-based
Summary of the method: (§2)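 Hexidium iodide-labelled S. gordonii (OD600 0.8 in PBS, pH 7.2) was bound to coverslips for 24 h, anaerobic, 37 °C. Carboxyfluorescein-labelled P. gingivalis (OD600 0.4) was preincubated 30 min at room temperature with compound (0–60 μM final, from 1000X DMSO stock), added, then incubated 22 h anaerobically. After fixation, confocal z-stacks (488/552 nm) were taken. IC50 is 50% reduction of the green/red fluorescence ratio; triplicates, three independent experiments.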

[2] = Cytotoxicity against gingival epithelial cells (unknown origin); type: toxicity, cell-based; settings: epithelial cell
Streptococcus gordonii [3] = assay: Growth inhibition of Streptococcus gordonii at 60 uM measured after 24 hrs; settings: read-out: GI
Porphyromonas gingivalis [4] = assay: Growth inhibition of Porphyromonas gingivalis at 60 uM measured after 24 hrs
Streptococcus gordonii [5] = assay: Growth inhibition of Streptococcus gordonii at 5 uM measured after 24 hrs; settings: read-out: GI
Porphyromonas gingivalis [6] = assay: Growth inhibition of Porphyromonas gingivalis at 5 uM measured after 24 hrs
Streptococcus gordonii [7] = assay: Growth inhibition of Streptococcus gordonii at 40 uM measured after 24 hrs; settings: read-out: GI
Porphyromonas gingivalis [8] = assay: Growth inhibition of Porphyromonas gingivalis at 40 uM measured after 24 hrs
ATCC 33277 = assay: as §1; type: cell-based; summary of the method: as §2
Streptococcus gordonii [9] = assay: Growth inhibition of Streptococcus gordonii at 20 uM measured after 24 hrs; settings: read-out: GI
Porphyromonas gingivalis [10] = assay: Growth inhibition of Porphyromonas gingivalis at 20 uM measured after 24 hrs

SMILES	IC50 [1] [µM]	Activity [2]	also measured
Fc1ccc(-c2nc(Cn3cc(-c4cccnc4)nn3)oc2-c2ccc(F)cc2)cc1	59.8	Toxic	–
c1ccc(Oc2ccc(-c3cn(Cc4nc(-c5ccccc5)c(-c5ccccc5)o4)nn3)cc2)cc1	> 60	Toxic	–
COc1ccc(-c2nc(-c3cccc(-n4cc(-c5ccc(Oc6ccccc6)cc5)nn4)c3)oc2-c2ccc(OC)cc2)cc1	> 60	Toxic	–
Clc1ccc(-c2nc(Cn3cc(-c4cccnc4)nn3)oc2-c2ccc(Cl)cc2)cc1	> 60	Toxic	–
FC(F)(F)c1cc(-c2cn(Cc3nc(-c4ccccc4)c(-c4ccccc4)o3)nn2)cc(C(F)(F)F)c1	> 60	Toxic	–
Fc1cccc(-c2cn(Cc3nc(-c4ccc(Cl)cc4)c(-c4ccc(Cl)cc4)o3)nn2)c1	> 60	Toxic	–
COc1ccc(-c2nc(-c3cccc(-n4cc(-c5ccc(F)cc5)nn4)c3)oc2-c2ccc(OC)cc2)cc1	53	Toxic	inhibition at 40 µM (Streptococcus gordonii [7]): -22.1%; growth inhibition (GI) (Porphyromonas gingivalis [8]): -14.6%
Fc1cccc(-c2cn(Cc3nc(-c4ccccc4)c(-c4ccccc4)o3)nn2)c1	> 60	Toxic	–
FC(F)(F)c1ccccc1-c1cn(Cc2nc(-c3ccc(Br)cc3)c(-c3ccc(Br)cc3)o2)nn1	> 60	Toxic	–
Fc1cccc(-c2cn(Cc3nc(-c4ccc(Br)cc4)c(-c4ccc(Br)cc4)o3)nn2)c1	> 60	Toxic	–
COc1ccccc1-c1cn(Cc2nc(-c3ccc(Cl)cc3)c(-c3ccc(Cl)cc3)o2)nn1	56.8	Toxic	inhibition at 60 µM (Streptococcus gordonii [3]): 6.6%; growth inhibition (GI) (Porphyromonas gingivalis [4]): -19.6%
COc1ccc(-c2nc(-c3cccc(-n4cc(-c5cccnc5)nn4)c3)oc2-c2ccc(OC)cc2)cc1	57.7	Toxic	–
COc1ccc2cc(-c3cn(Cc4nc(-c5ccccc5)c(-c5ccccc5)o4)nn3)ccc2c1	> 60	Toxic	–
COc1ccccc1-c1cn(Cc2nc(-c3ccc(F)cc3)c(-c3ccc(F)cc3)o2)nn1	> 60	Toxic	–
FC(F)(F)c1ccccc1-c1cn(Cc2nc(-c3ccc(Cl)cc3)c(-c3ccc(Cl)cc3)o2)nn1	56.7	Toxic	–
c1ccc(-c2nc(Cn3cc(-c4cccnc4)nn3)oc2-c2ccccc2)cc1	> 60	Toxic	–
FC(F)(F)c1ccccc1-c1cn(Cc2nc(-c3ccccc3)c(-c3ccccc3)o2)nn1	> 60	Toxic	–
Cc1ccccc1-c1cn(Cc2nc(-c3ccccc3)c(-c3ccccc3)o2)nn1	> 56.3	Toxic	–
Fc1ccc(-c2cn(Cc3nc(-c4ccccc4)c(-c4ccccc4)o3)nn2)cc1	> 60	Toxic	–
COc1ccccc1-c1cn(Cc2nc(-c3ccccc3)c(-c3ccccc3)o2)nn1	> 60	Toxic	–
Fc1ccc(-c2nc(Cn3cc(-c4cccc(F)c4)nn3)oc2-c2ccc(F)cc2)cc1	> 60	Toxic	–
CCCCCc1ccc(-c2cn(-c3cccc(-c4nc(-c5ccc(OC)cc5)c(-c5ccc(OC)cc5)o4)c3)nn2)cc1	> 60	Toxic	–
Fc1ccc(-c2nc(Cn3cc(-c4ccccc4C(F)(F)F)nn3)oc2-c2ccc(F)cc2)cc1	> 60	Toxic	–

More lines, in order of falling IC50 [1], values ahead:

IC50 [1] [µM]	SMILES	Activity [2]	also measured
52.2	COc1ccc2cc(-c3cn(-c4ccc(-c5nc(-c6ccc(F)cc6)c(-c6ccc(F)cc6)o5)cc4)nn3)ccc2c1	Toxic	–
51.5	Fc1ccc(-c2nc(-c3ccc(-n4cc(-c5cccc(F)c5)nn4)cc3)oc2-c2ccc(F)cc2)cc1	Toxic	–
50.9	Brc1ccc(-c2nc(Cn3cc(-c4cccnc4)nn3)oc2-c2ccc(Br)cc2)cc1	Toxic	–
47.4	COc1ccc(-c2nc(-c3cccc(-n4cc(-c5cc(C(F)(F)F)cc(C(F)(F)F)c5)nn4)c3)oc2-c2ccc(OC)cc2)cc1	Toxic	–
43	COc1ccccc1-c1cn(Cc2nc(-c3ccc(Br)cc3)c(-c3ccc(Br)cc3)o2)nn1	Toxic	inhibition at 60 µM (Streptococcus gordonii [3]): 11.1%; growth inhibition (GI) (Porphyromonas gingivalis [4]): -12.4%
40.9	Clc1ccc(-c2nc(-c3ccc(-n4cc(-c5cccnc5)nn4)cc3)oc2-c2ccc(Cl)cc2)cc1	Toxic	–
37.3	COc1ccccc1-c1cn(-c2ccc(-c3nc(-c4ccc(Cl)cc4)c(-c4ccc(Cl)cc4)o3)cc2)nn1	Toxic	–
36.9	CC(C)CCNc1nc(NCCC(C)C)nc(-c2cn(Cc3nc(-c4ccccc4)c(-c4ccccc4)o3)nn2)n1	Toxic	inhibition at 60 µM (Streptococcus gordonii [3]): 6.8%; growth inhibition (GI) (Porphyromonas gingivalis [4]): 72.8%
35.5	CCCCCc1ccc(-c2cn(Cc3nc(-c4ccccc4)c(-c4ccccc4)o3)nn2)cc1	Toxic	inhibition at 60 µM (Streptococcus gordonii [3]): 6.6%; growth inhibition (GI) (Porphyromonas gingivalis [4]): -14.5%
33.4	COc1ccc2cc(-c3cn(Cc4nc(-c5ccc(Br)cc5)c(-c5ccc(Br)cc5)o4)nn3)ccc2c1	Toxic	inhibition at 60 µM (Streptococcus gordonii [3]): -8.6%; growth inhibition (GI) (Porphyromonas gingivalis [4]): -9.9%
32.4	COc1ccc2cc(-c3cn(-c4ccc(-c5nc(-c6ccc(Cl)cc6)c(-c6ccc(Cl)cc6)o5)cc4)nn3)ccc2c1	Toxic	–
31	Brc1ccc(-c2nc(-c3cccc(-n4cc(-c5cccnc5)nn4)c3)oc2-c2ccc(Br)cc2)cc1	Toxic	–
29.3	COc1ccc2cc(-c3cn(Cc4nc(-c5ccc(F)cc5)c(-c5ccc(F)cc5)o4)nn3)ccc2c1	Toxic	inhibition at 60 µM (Streptococcus gordonii [3]): 0.2%; growth inhibition (GI) (Porphyromonas gingivalis [4]): -3.3%
27	COc1ccc(-c2nc(-c3cccc(-n4cc(-c5ccccc5C(F)(F)F)nn4)c3)oc2-c2ccc(OC)cc2)cc1	Toxic	inhibition at 40 µM (Streptococcus gordonii [7]): -9.7%; growth inhibition (GI) (Porphyromonas gingivalis [8]): -1.6%
25.6	Fc1ccc(-c2nc(-c3ccc(-n4cc(-c5cccnc5)nn4)cc3)oc2-c2ccc(F)cc2)cc1	Toxic	–
25.1	FC(F)(F)c1ccccc1-c1cn(-c2ccc(-c3nc(-c4ccc(Cl)cc4)c(-c4ccc(Cl)cc4)o3)cc2)nn1	Toxic	–
20.3	COc1ccc2cc(-c3cn(-c4cccc(-c5nc(-c6ccc(Br)cc6)c(-c6ccc(Br)cc6)o5)c4)nn3)ccc2c1	Toxic	–
15.7	Fc1cccc(-c2cn(-c3ccc(-c4nc(-c5ccc(Cl)cc5)c(-c5ccc(Cl)cc5)o4)cc3)nn2)c1	Toxic	–
15.4	COc1ccc(-c2nc(-c3cccc(-n4cc(-c5ccccc5OC)nn4)c3)oc2-c2ccc(OC)cc2)cc1	Toxic	inhibition at 40 µM (Streptococcus gordonii [7]): 0.8%; growth inhibition (GI) (Porphyromonas gingivalis [8]): -6.2%
15.2	FC(F)(F)c1ccccc1-c1cn(-c2cccc(-c3nc(-c4ccc(Br)cc4)c(-c4ccc(Br)cc4)o3)c2)nn1	Toxic	inhibition at 40 µM (Streptococcus gordonii [7]): 2%; growth inhibition (GI) (Porphyromonas gingivalis [8]): -0.6%
15	COc1ccccc1-c1cn(-c2cccc(-c3nc(-c4ccc(Br)cc4)c(-c4ccc(Br)cc4)o3)c2)nn1	Toxic	inhibition (ATCC 33277): Dose-dependent effect; inhibition at 40 µM (Streptococcus gordonii [7]): 10.5%; growth inhibition (GI) (Porphyromonas gingivalis [8]): 4.3%
13	COc1ccc(-c2nc(-c3cccc(-n4cc(-c5ccc6cc(OC)ccc6c5)nn4)c3)oc2-c2ccc(OC)cc2)cc1	Toxic	inhibition at 20 µM (Streptococcus gordonii [9]): -1.3%; growth inhibition (GI) (Porphyromonas gingivalis [10]): 3%
12.8	Fc1ccc(-c2nc(-c3ccc(-n4cc(-c5ccccc5C(F)(F)F)nn4)cc3)oc2-c2ccc(F)cc2)cc1	Toxic	inhibition at 40 µM (Streptococcus gordonii [7]): -11%; growth inhibition (GI) (Porphyromonas gingivalis [8]): 0.1%
7.7	COc1ccccc1-c1cn(-c2ccc(-c3nc(-c4ccc(F)cc4)c(-c4ccc(F)cc4)o3)cc2)nn1	Toxic	inhibition at 20 µM (Streptococcus gordonii [9]): -7.8%; growth inhibition (GI) (Porphyromonas gingivalis [10]): -0.5%
5.9	COc1ccc(-c2nc(-c3cccc(-n4cc(-c5cccc(F)c5)nn4)c3)oc2-c2ccc(OC)cc2)cc1	Toxic	inhibition at 40 µM (Streptococcus gordonii [7]): -9.1%; growth inhibition (GI) (Porphyromonas gingivalis [8]): -2.6%
5.3	COc1ccc2cc(-c3cn(Cc4nc(-c5ccc(Cl)cc5)c(-c5ccc(Cl)cc5)o4)nn3)ccc2c1	Toxic	inhibition at 60 µM (Streptococcus gordonii [3]): -3.8%; growth inhibition (GI) (Porphyromonas gingivalis [4]): 0.3%
5	Fc1cccc(-c2cn(-c3cccc(-c4nc(-c5ccc(Br)cc5)c(-c5ccc(Br)cc5)o4)c3)nn2)c1	Toxic	inhibition at 5 µM (Streptococcus gordonii [5]): -5.7%; growth inhibition (GI) (Porphyromonas gingivalis [6]): -4.3%
